# Sampled rows, rich in hits. Any-hit rate of the full collection: about 2%.
# Rpn11 inh: Rpn11 (human) deubiquitinase inhibition; O00487; human 26S proteasome, Ub4-pepOG fluorescence polarization; 20S core pre-blocked with epoxomicin; inhibition, % at 20 µM; 360,000 compounds, 0.59% hits; AID 588493;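 active = inhibition at 20 µM, scaled to each plate's controls, above about 33%, limit read from the data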
# DNMT1 inh: DNMT1 (human) enzyme inhibition; DNMT1 molecular beacon, Hinp1I cleavage, fluorescence; inhibition (reported as % activation of signal), % at 10 µM; P26358; 360,000 compounds, 0.83% hits; in the data active = inhibition above about 50%
# LMPTP inh: LMPTP (human) inhibition | 360,000 compounds, 0.22% hits | AID 651560 | inhibition, % at 20 µM | P24666 | recombinant LMPTP-A, OMFP fluorogenic substrate, fluorescence intensity;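 active = compounds that cut the enzyme signal by at least half of the control window in the single-dose screen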;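 note: plate controls were DMSO wells with enzyme plus substrate for no effect and substrate without enzyme for full effect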
#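 Test system – LMPTP-A enzyme · Amount – LMPTP-A at 0.625 nM final in the reaction · Buffer or medium – Bis-Tris pH 6.0, DTT, detergent · Reagent – OMFP 400 µM · Doses – single 20 µM dose · Schedule – reaction 50 min, room temperature, dark · Detection – fluorescence intensity of OMFP turnover product · Evaluation – percent inhibition versus substrate-only and uninhibited controls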
# STEP inh: inhibitors of human striatal-enriched phosphatase STEP; 360,000 compounds, 0.25% hits; P54829; recombinant STEP, OMFP fluorogenic substrate, fluorescence; AID 588621; inhibition, % at 20 µM;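 active = inhibition at 20 µM, scaled per plate between control wells, above about 37%, limit read from the data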;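 note: 0% = DMSO with enzyme and substrate and 100% = substrate only without enzyme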
#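 Assay system: isolated STEP enzyme. Buffer or medium: pH 6.0 Bis-Tris with DTT and Tween 20. Also added: fluorogenic phosphatase substrate OMFP at 25 µM final. Dosing: 20 µM, 1% DMSO. Timing: 20 min reaction, room temperature, in the dark. Measured by: fluorescence intensity, excitation 480 nm, emission 540 nm. Evaluation: normalized % inhibition.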
# Scp-1 inhibitor: Scp-1 (human) phosphatase inhibition | Q9GZU7 | Recombinant Scp1, phosphopeptide, malachite green phosphate absorbance | inhibition, % at 20 µM | 340,000 compounds, 0.88% hits;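 active = inhibition above about 50% at 20 µM, limit read from the data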;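 note: plate controls were DMSO wells with enzyme for no effect and wells lacking enzyme for full effect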
#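 Times: enzyme reaction 45 min at room temperature, colour 5 min, stabilisation 30 min. Material: SCP-1 catalytic fragment, aa 76-261. Medium: Acidic Tris acetate buffer with magnesium and detergent. Signal: colorimetric free-phosphate detection, absorbance 630 nm. Read-out basis: % inhibition of SCP-1 phosphate liberation. Reagent: Phosphorylated 17-residue peptide substrate.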
# Rpn11 confirm: confirmation of human proteasome Rpn11 inhibitors | 1,900 compounds, 29% hits | shares compounds with Rpn11 inh | purified human 26S proteasome, Ub4-pepOG fluorescence polarization; proteasome pretreated with epoxomicin | inhibition, % at 20 µM
# MMP-2 counter: blocks human MMP-2, flagging nonselective RPN11 hits. shares compounds with Rpn11 inh. recombinant MMP-2, FRET peptide cleavage fluorescence. inhibition, % at 20 µM. 1,900 compounds, 4% hits. AID 602330;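 note: human MMP-2 activated beforehand with APMA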
# Thrombin inh: thrombin (bovine) inhibition counter-screen. shares compounds with Rpn11 inh. bovine thrombin cleavage of Ub4-pepOG, fluorescence polarization. inhibition, % at 20 µM. 1,900 compounds, 13% hits;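 active = mean inhibition at least 40% at 20 µM, or signal 3 deviations below plate average, so some actives read negative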;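 note: plate controls were thrombin with DMSO for no effect and buffer wells lacking thrombin for full effect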
# * hit, by the source's call; x = no result shown; + = active, no number. Cut-off read from the data, not from the text of the source, unless noted: active = inhibition above about 40%; inactive = the rest.
SMILES,Rpn11 inh,DNMT1 inh,LMPTP inh,STEP inh,Scp-1 inhibitor,Rpn11 confirm,MMP-2 counter,Thrombin inh
COc1cccc(-c2[nH]nc3c2C(c2ccsc2)C(C#N)=C(N)O3)c1 (stereo unspecified),-3,-16,-1,0,-11,x,x,x
CC1(C)CC(=O)C2=C(C1)N(c1cccc(Cl)c1)C(=O)NC2(C(F)(F)F)C(F)(F)F,4,2,0,-2,6,x,x,x
O=C(N/N=C/c1cc(Cl)cc([N+](=O)[O-])c1O)c1ccccc1NS(=O)(=O)c1cccs1,41*,-1,5,5,-6,129*,-20,-1
Clc1ccc(Nc2nc3ccccc3n3nnnc23)cc1,44*,4,0,0,-4,11,-23,-3
O=C(Cn1cc(COc2ccc(Br)cc2)nn1)c1ccc(O)cc1,-3,-3,1,2,1,x,x,x
Cc1nnc(SCC(=O)N2N=C(c3ccc(Cl)cc3)CC2c2ccco2)[nH]c1=O (stereo unspecified),74*,33,1,1,3,18,5,12
FC(F)(F)c1cccc(NC(=S)Nc2ccc(Cl)c(Cl)c2)c1,37*,1,-1,9,-1,-8,21,-24
CC(OC(=O)c1cccs1)C(=O)NCc1cccs1 (stereo unspecified),-11,1,0,-2,-3,x,x,x
CCN1CCc2c(sc(NC(=O)c3ccc(S(=O)(=O)N4CC(C)OC(C)C4)cc3)c2C(N)=O)C1 (stereo unspecified),5,-10,4,-1,-2,x,x,x
CCNC(=S)N/N=C/c1c(C)nn(-c2cccc(Cl)c2)c1Cl,2,-2,1,0,11,x,x,x
C/C(=C\CNc1ncnc2nc[nH]c12)CO,-6,2,-1,0,12,x,x,x
COc1ccc(/C=C/C(=O)c2ccc(C(=O)/C=C/c3ccc(OC)c(OC)c3)cc2)cc1OC,56*,8,4,1,-13,36,-20,2
CN(C(=O)c1ccc(=O)n(Cc2ccc(Cl)cc2)c1)c1ccccc1,-4,1,1,7,-4,x,x,x
CCNc1nc(Cl)nc(NCc2ccccc2)n1,68*,8,-2,0,-10,-22,-30,-22
COc1ccc(NC(=O)Nc2nnc(Cc3ccc(F)cc3)s2)cc1,59*,1,-2,0,-10,27,2,27
COc1ccc(C2CC(c3cccs3)=NN2C(=O)COC(=O)c2cncc(Br)c2)cc1OC (stereo unspecified),43*,-11,1,1,-5,22,63*,4
COc1ccc(C2CC(c3cccs3)=NN2C(=O)CSC2=NCCS2)cc1 (stereo unspecified),80*,7,0,-2,7,18,-18,10
C=CCSc1nnc(NC(=O)c2cn(CC)c3nc(C)ccc3c2=O)s1,48*,42,1,1,-1,10,-64,12
Clc1ccc(C(c2cccs2)N2CCNCC2)cc1 (stereo unspecified),-8,1,-1,-1,x,x,x,x
COc1ccc(CC(=O)Nc2ccc(S(=O)(=O)N3CCCC3)cc2)c(OC)c1,-4,-5,0,2,-5,x,x,x
Cc1nn(CC(C)C)c(Cl)c1C(=O)N(C)CC(=O)Nc1c(Cl)cccc1Cl,0,3,-1,-2,2,x,x,x
CCNC(=O)OCc1cn(-c2ccc(Cl)cc2)nn1,-2,2,0,0,-4,x,x,x
CCCCNC(=O)C1(C)CCN1Cc1cc(C)ccc1C (stereo unspecified),1,8,-2,0,x,x,x,x
Cc1cc(N=Nc2ccccc2C(=O)O)c(C)c(C)c1O,92*,-7,16,6,-16,69*,-1,48*
CN(C)C(=O)CCSc1nnc(-c2ccco2)o1,32*,1,-1,6,-3,-4,9,5
SMILES,Rpn11 inh,DNMT1 inh,LMPTP inh,STEP inh,Scp-1 inhibitor,Rpn11 confirm,MMP-2 counter,Thrombin inh
Cc1ccccc1OCc1nc2ccccc2c(=O)n1/N=C/c1cn[nH]c1-c1ccccc1,4,-5,2,-3,-4,x,x,x
CC(=O)Nc1ccc(NC(=O)CSc2nnc(NC(=O)c3ccc(Br)o3)s2)cc1,6,12,1,-4,4,x,x,x
c1cc(Nc2cccc3nccnc23)c2nccnc2c1,34*,0,4,-1,-9,31,-43,26
CCOC(=O)c1nnn2c1nc(SCC(C)=O)c1ccccc12,-8,0,-1,-1,-10,x,x,x
C=CC[n+]1c(-c2ccc(OCC)cc2)csc1NNC(=O)Nc1ccccc1,42*,3,10,0,-5,-22,12,-28
CN(Cc1ccccc1)C(=O)C1CCN(S(=O)(=O)c2cccc3nonc23)CC1,1,-2,0,1,10,x,x,x
Cc1cc(O)c(C(C)C)cc1N=Nc1ccccc1C(=O)O,41*,1,10,5,-14,23,-20,27
COc1ccc(OC)c(/C=N/NC(=O)CSc2cc(C)nc3c(OC)cccc23)c1,56*,5,1,3,-1,17,-8,-9
COc1cccc(/C=N/NC(=O)c2[nH]c(C)c(C(=O)N/N=C/c3cccc(OC)c3)c2C)c1,57*,-3,2,0,-15,45*,-2,2
N#CC12C(=O)NC(=O)C1(C#N)C21CCCC1 (stereo unspecified),4,33,-1,0,4,x,x,x
CCOC(=O)c1c(N)sc(C(=O)OC)c1C,-2,1,0,-2,1,x,x,x
CCCN(CCC)Cc1cc(=O)oc2ccc3ccccc3c12,6,7,2,5,x,x,x,x
O=C(Nc1ccc(O)cc1)c1ccc2c(c1)C(=O)N(Cc1ccco1)C2=O,-11,15,0,3,0,x,x,x
Cc1ccnc(NC(=O)Nc2ccc3c(c2)N(C)C(=O)CS3)c1,84*,-10,-1,-3,-4,19,-49,15
Cc1cc(C)n(CC(=O)NNC(=O)C2CC(=O)N(Cc3ccccc3Cl)C2)n1 (stereo unspecified),0,2,0,2,-5,x,x,x

# Compound activity from PubChem.
